# According to ChEMBL document CHEMBL1131807, “Synthesis and in vitro evaluation of novel highly potent coumarin inhibitors of gyrase B” (1999):
# Columns and labels:
# Type in all cases: functional
# Enterococcus faecium = test: Antibacterial activity against vancomycin, teicoplanin and erythromycin resistant Enterococcus faecium 02D31P2 strain
# Method in brief: (§1)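 MIC in µg/mL by twofold broth microdilution, read after 24 h incubation. Resistance phenotypes of the strains are as listed for each strain (ofloxacin, oxacillin, erythromycin, teicoplanin, vancomycin).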
# Staphylococcus aureus [1] = test: Antibacterial activity against Staphylococcus aureus 011HT3 strain
# Method in brief: (§2)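 MIC measured by twofold serial dilution in broth microdilution format and read after 24 hours of incubation. The resistance phenotype of each strain (ofloxacin, oxacillin, erythromycin, novobiocin, teicoplanin or vancomycin) was recorded alongside.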
# Staphylococcus aureus [2] = test: Antibacterial activity against Staphylococcus aureus novobiocin resistant strain 011HT1; method in brief: as §2
# Staphylococcus aureus [3] = test: Antibacterial activity against ofloxacin, oxacillin and erythromycin resistant Staphylococcus aureus strain 011GO76; method in brief: as §1
# Streptococcus pyogenes [4] = test: Antibacterial activity against Streptococcus pyogenes 02A1UC1 strain; method in brief: as §2
# [5] = tested on: Staphylococcus epidermidis; test: Antibacterial activity against oxacillin and teicoplanin resistant Staphylococcus epidermidis 012GO39 strain; method in brief: as §1
# Streptococcus pyogenes [6] = test: Compound was evaluated for antibacterial activity, against Streptococcus pyogenes 02A1UC1 strain; method in brief: as §2
# [7] = tested on: Staphylococcus epidermidis; test: Compound was evaluated for antibacterial activity, against oxacillin and teicoplanin resistant Staphylococcus epidermidis 012GO39 strain; method in brief: as §1
structure (smiles),measurement,setting,value
CCOC(=O)c1c(O)oc2c(C)c(O[C@@H]3OC(C)(C)[C@H](OC)[C@@H](OC(=O)c4ccc(C)[nH]4)[C@H]3O)ccc2c1=O,MIC,Enterococcus faecium,5 µg/mL
same,MIC,Staphylococcus aureus [1],0.3 µg/mL
same,MIC,Staphylococcus aureus [2],> 20 µg/mL
same,MIC,Staphylococcus aureus [3],2.5 µg/mL
same,MIC,Streptococcus pyogenes [4],0.3 µg/mL
same,MIC,[5],0.15 µg/mL
CO[C@@H]1[C@@H](OC(=O)c2ccc(C)[nH]2)[C@@H](O)[C@H](Oc2ccc3c(O)c(/C(C)=N/OCCN4CCOCC4)c(=O)oc3c2C)OC1(C)C,MIC,Enterococcus faecium,10 µg/mL
same,MIC,Staphylococcus aureus [1],0.15 µg/mL
same,MIC,Staphylococcus aureus [2],40 µg/mL
same,MIC,Staphylococcus aureus [3],0.3 µg/mL
same,MIC,Streptococcus pyogenes [4],1.2 µg/mL
same,MIC,[5],0.3 µg/mL
CO[C@@H]1[C@@H](OC(=O)c2ccc(C)[nH]2)[C@@H](O)[C@H](Oc2ccc3c(O)c(C(N)=O)c(=O)oc3c2C)OC1(C)C,MIC,Enterococcus faecium,2.5 µg/mL
same,MIC,Staphylococcus aureus [1],< 0.04 µg/mL
same,MIC,Staphylococcus aureus [2],2.5 µg/mL
same,MIC,Streptococcus pyogenes [4],0.15 µg/mL
CO[C@@H]1[C@@H](OC(=O)c2ccc(C)[nH]2)[C@@H](O)[C@H](Oc2ccc3c(O)c(C(=O)CSC)c(=O)oc3c2C)OC1(C)C,MIC,Enterococcus faecium,5 µg/mL
same,MIC,Staphylococcus aureus [1],< 0.04 µg/mL
same,MIC,Staphylococcus aureus [2],5 µg/mL
same,MIC,Streptococcus pyogenes [4],0.3 µg/mL
same,MIC,[5],0.08 µg/mL
CONC(=O)c1c(O)oc2c(C)c(O[C@@H]3OC(C)(C)[C@H](OC)[C@@H](OC(=O)c4ccc(C)[nH]4)[C@H]3O)ccc2c1=O,MIC,Enterococcus faecium,2.5 µg/mL
same,MIC,Staphylococcus aureus [1],< 0.04 µg/mL
same,MIC,Staphylococcus aureus [2],5 µg/mL
same,MIC,Staphylococcus aureus [3],0.08 µg/mL
same,MIC,Streptococcus pyogenes [4],0.15 µg/mL
same,MIC,[5],< 0.04 µg/mL
CO[C@@H]1[C@@H](OC(=O)c2ccc(C)[nH]2)[C@@H](O)[C@H](Oc2ccc3c(O)c(C(C)=O)c(=O)oc3c2C)OC1(C)C,MIC,Enterococcus faecium,2.5 µg/mL
same,MIC,Staphylococcus aureus [1],< 0.04 µg/mL
same,MIC,Staphylococcus aureus [2],5 µg/mL
same,MIC,Staphylococcus aureus [3],0.15 µg/mL
same,MIC,Streptococcus pyogenes [4],0.15 µg/mL
same,MIC,[5],0.08 µg/mL
CO[C@@H]1[C@@H](OC(=O)c2ccc(C)[nH]2)[C@@H](O)[C@H](Oc2ccc3c(O)c(C(=O)NCCN(C)C)c(=O)oc3c2C)OC1(C)C,MIC,Enterococcus faecium,10 µg/mL
same,MIC,Staphylococcus aureus [1],0.15 µg/mL
same,MIC,Staphylococcus aureus [2],20 µg/mL
same,MIC,Staphylococcus aureus [3],0.3 µg/mL
same,MIC,Streptococcus pyogenes [4],1.2 µg/mL
CO[C@@H]1[C@@H](OC(=O)c2ccc(C)[nH]2)[C@@H](O)[C@H](Oc2ccc3c(O)c(C(=O)OCC(C)C)c(=O)oc3c2C)OC1(C)C,MIC,Enterococcus faecium,5 µg/mL
same,MIC,Staphylococcus aureus [1],0.08 µg/mL
same,MIC,Staphylococcus aureus [2],10 µg/mL
same,MIC,Staphylococcus aureus [3],2.5 µg/mL
same,MIC,[5],0.08 µg/mL
CO[C@@H]1[C@@H](OC(=O)c2ccc(C)[nH]2)[C@@H](O)[C@H](Oc2ccc3c(O)c(C(=O)Nc4ccccc4)c(=O)oc3c2C)OC1(C)C,MIC,Enterococcus faecium,> 40 µg/mL
same,MIC,Staphylococcus aureus [1],< 0.04 µg/mL
same,MIC,Staphylococcus aureus [2],1.2 µg/mL
same,MIC,Staphylococcus aureus [3],0.08 µg/mL
same,MIC,Streptococcus pyogenes [4],0.6 µg/mL
same,MIC,[5],< 0.04 µg/mL
CO[C@@H]1[C@@H](OC(=O)c2ccc(C)[nH]2)[C@@H](O)[C@H](Oc2ccc3c(O)c(NC(=O)c4ccc(O)c(CC=C(C)C)c4)c(=O)oc3c2Cl)OC1(C)C [CHLOROBIOCIN],MIC,Staphylococcus aureus [1],< 0.04 µg/mL
same,MIC,Staphylococcus aureus [2],0.15 µg/mL
same,MIC,Staphylococcus aureus [3],< 0.04 µg/mL
same,MIC,Streptococcus pyogenes [4],< 0.04 µg/mL
same,MIC,[5],< 0.04 µg/mL
CCOC(=O)/C(=N\OC)c1c(O)oc2c(C)c(O[C@@H]3OC(C)(C)[C@H](OC)[C@@H](OC(=O)c4ccc(C)[nH]4)[C@H]3O)ccc2c1=O,MIC,Enterococcus faecium,5 µg/mL
same,MIC,Staphylococcus aureus [1],< 0.04 µg/mL
same,MIC,Staphylococcus aureus [2],10 µg/mL
same,MIC,Streptococcus pyogenes [4],0.15 µg/mL
CO[C@@H]1[C@@H](OC(=O)c2ccc(C)[nH]2)[C@@H](O)[C@H](Oc2ccc3c(O)c(/C(C)=N/OCCSc4ncc[nH]4)c(=O)oc3c2C)OC1(C)C,MIC,Enterococcus faecium,10 µg/mL
same,MIC,Staphylococcus aureus [1],0.3 µg/mL
same,MIC,Staphylococcus aureus [2],40 µg/mL
same,MIC,Staphylococcus aureus [3],0.3 µg/mL
same,MIC,Streptococcus pyogenes [4],0.3 µg/mL
same,MIC,[5],0.3 µg/mL
CO/N=C(\C)c1c(O)oc2c(C)c(O[C@@H]3OC(C)(C)[C@H](OC)[C@@H](OC(=O)c4ccc(C)[nH]4)[C@H]3O)ccc2c1=O,MIC,Enterococcus faecium,10 µg/mL
same,MIC,Staphylococcus aureus [1],0.15 µg/mL
same,MIC,Staphylococcus aureus [2],40 µg/mL
same,MIC,Staphylococcus aureus [3],5 µg/mL
same,MIC,Streptococcus pyogenes [4],0.3 µg/mL
same,MIC,[5],0.6 µg/mL
CCOCC(=O)c1c(O)oc2c(C)c(O[C@@H]3OC(C)(C)[C@H](OC)[C@@H](OC(=O)c4ccc(C)[nH]4)[C@H]3O)ccc2c1=O,MIC,Enterococcus faecium,5 µg/mL
same,MIC,Staphylococcus aureus [1],< 0.04 µg/mL
same,MIC,Staphylococcus aureus [2],20 µg/mL
same,MIC,Staphylococcus aureus [3],0.08 µg/mL
same,MIC,Streptococcus pyogenes [4],0.3 µg/mL
same,MIC,[5],0.08 µg/mL
CO[C@@H]1[C@@H](OC(=O)c2ccc(C)[nH]2)[C@@H](O)[C@H](Oc2ccc3c(O)c(C(=O)NCCO)c(=O)oc3c2C)OC1(C)C,MIC,Enterococcus faecium,2.5 µg/mL
same,MIC,Staphylococcus aureus [1],< 0.04 µg/mL
same,MIC,Staphylococcus aureus [2],2.5 µg/mL
same,MIC,Streptococcus pyogenes [4],0.15 µg/mL
same,MIC,[5],< 0.04 µg/mL
"COC1[C@@H](OC(N)=O)[C@@H](O)[C@H](Oc2ccc3c(O)c(NC(=O)c4ccc(O)c(CC=C(C)C)c4)c(=O)oc3c2C)OC1(C)C (single isomer, unassigned) [NOVOBIOCIN]",MIC,Enterococcus faecium,0.3 µg/mL
same,MIC,Staphylococcus aureus [1],< 0.04 µg/mL
same,MIC,Staphylococcus aureus [2],20 µg/mL
same,MIC,Streptococcus pyogenes [6],0.15 µg/mL
same,MIC,[7],0.08 µg/mL
